# Assay outcomes as filed in PubChem.
# M1 antag – blocks human M1 muscarinic receptor; inhibition, % at 3 µM; CHO-K1 hM1, Fluo-8 calcium fluorescence, ACh EC80 antagonist; 360,000 tested, 1.3% active;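 active means percent inhibition above its own plate's cutoff, namely the mean of that plate's compound wells plus 3 SD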;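 further: peak over basal fluorescence ratio during 140 s after agonist addition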
# Target sequence (P11229 whole entry, looked up): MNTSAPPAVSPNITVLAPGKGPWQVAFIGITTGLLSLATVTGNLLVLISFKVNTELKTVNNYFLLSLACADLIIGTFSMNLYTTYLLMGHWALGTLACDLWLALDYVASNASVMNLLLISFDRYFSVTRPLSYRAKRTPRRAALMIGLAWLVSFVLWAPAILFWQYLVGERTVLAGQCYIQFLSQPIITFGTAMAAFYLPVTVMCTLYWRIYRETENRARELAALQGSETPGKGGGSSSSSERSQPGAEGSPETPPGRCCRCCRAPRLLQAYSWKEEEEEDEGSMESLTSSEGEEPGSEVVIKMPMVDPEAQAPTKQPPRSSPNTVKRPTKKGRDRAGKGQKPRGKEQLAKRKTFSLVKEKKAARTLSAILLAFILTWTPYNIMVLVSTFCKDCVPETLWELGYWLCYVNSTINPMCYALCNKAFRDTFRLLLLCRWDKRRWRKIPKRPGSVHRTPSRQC
# M1 ag – agonists of human M1 muscarinic receptor; CHO-K1 hM1, Fluo-8 calcium fluorescence, agonist mode; 0% DMSO, 100% acetylcholine EC100; P11229; 360,000 tested, 0.33% active; activation, % at 3 µM;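 active means activation above the run's mean compound activation plus 3 SD, cut at about 16% in these data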;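 further: peak over basal fluorescence ratio within a 140 s kinetic read after compound addition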
# CHRM5 antagonist – blocks acetylcholine activation of human M5 receptor. P08912. CHO-hM5 cells, Fluo-8 calcium fluorescence, ACh EC80. inhibition, % at 3 µM. 360,000 tested, 0.59% active. AID 624040;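 active means inhibition above a per-plate cutoff, the mean of that plate's test compounds plus 3 SD, cut at about 27% in these data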
# M5 ag – agonists of human muscarinic M5 receptor (CHRM5); CHO-K1 hM5 cells, Fluo-8 calcium fluorescence; 0% DMSO wells, 100% maximal acetylcholine response; activation, % at 3 µM; 360,000 tested, 0.19% active;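 active means activation above the run's mean over test compounds plus 3 SD, cut at about 23% in these data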;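 further: signal is peak over basal fluorescence ratio across the kinetic read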
# M1 PAM – positive allosteric modulators of human M1 muscarinic receptor; activation, % at 3 µM; P11229; CHO-K1 hM1, Fluo-8 calcium fluorescence, ACh EC20; 0% = ACh EC20, 100% = maximal ACh; 360,000 tested, 0.088% active; AID 588819; in the data active means activation above about 19%, passing the limit was not always enough
# M5 PAM – CHRM5 positive allosteric modulation; P08912; 360,000 tested, 0.3% active; CHO-K1 hM5, Fluo-8 calcium, ACh EC20 PAM; 0% = ACh EC20, 100% = ACh EC100; AID 624038; activation, % at 3 µM;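 active means activation above the run cutoff, the mean activation of all test compounds plus 3 SD, cut at about 18% in these data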
#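 Assay system – human M5 receptor in CHO-K1 cells · Read-out – % activation, ACh-normalized · Technique – Fluo-8 calcium fluorescence · Dosing – single-point, 3 µM nominal · Incubation – Fluo-8 loading 80 min at 37 °C plus 30 min room temperature · Repeats – singlicate, one well per test compound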
# Numbers stand for hits; i = inactive; nt = not tested or not shown. The list is not random: actives were taken first. Their share in the collection is about 2%.
SMILES,M1 antag,M1 ag,CHRM5 antagonist,M5 ag,M1 PAM,M5 PAM
O=C(Nc1ccc(Nc2ccccc2)cc1)c1ccc(Br)cc1,i,i,i,i,i,i
Cc1ccc(S(=O)(=O)N(C)c2ccc(OCC(=O)Nc3nc4ccccc4s3)cc2)cc1,i,i,31,i,i,i
O=[N+]([O-])c1ccc(N/N=C/C=C/c2ccco2)cc1,i,i,32,29,i,i
CCC(CC)C(=O)OCC(=O)C1(O)CCC2C3CCC4=CC(=O)CCC4(C)C3C(O)CC21C (centres undefined),68.5,i,i,i,i,i
CCCCCCCCCc1conc1C(=O)/C=C/c1ccco1,nt,nt,i,i,nt,i
O=C(Nc1cccc(C(=O)Nc2ccc(Br)cc2)c1)c1ccccc1,i,i,31,i,i,i
CCc1cccc(NS(=O)(=O)c2c(C)nc3sc(CC)nn3c2=O)c1,73,i,30,i,i,i
O=C(NCCCN1CCCC1)c1ccc2c(Cl)c3c(nc2c1)CCCC3,i,i,i,i,i,i
O=C(CCN1C(=O)/C(=C\c2cccs2)SC1=S)Nc1ccc(C(=O)O)cc1,i,i,i,i,i,i
CCCCNC(=O)N(C)c1nncnc1C(=O)NC,i,i,i,i,i,26
O=C(c1ccc(-c2ccc(Cl)cc2Cl)o1)N1CCOCC1,i,i,i,i,i,i
COc1cccc(CN2CCC(Oc3ccc(C(=O)NCc4ccccn4)cc3)CC2)c1,i,i,i,i,i,i
Cc1ccc(S(=O)(=O)N2[C@H](CC(=O)c3ccc(Cl)c(Cl)c3)OC[C@@H]2C(C)C)cc1,nt,nt,i,i,nt,i
Cc1cccc(C)c1NC(=O)NC1(C(=O)N2CCCCC2)CCCCC1,i,i,i,i,i,i
CN1CCN(c2ccc(NC(=S)NC(=O)c3cccc4ccccc34)cc2)CC1,45.2,i,i,i,i,i
CCCCCCNCC(=O)N1CCC(Cc2ccccc2)CC1,31,i,i,i,i,i
CCOc1ccccc1N(C)S(=O)(=O)c1ccc2c(c1)CC(C)N2C(=O)C1CC1 (centres undefined),i,i,i,i,i,i
CC(C)N1CCC(C)(C(=O)Nc2cc(-c3ccccc3)nn2C)C1 (centres undefined),i,i,i,i,i,i
CCOC(=O)c1cc(C#N)c(N2CCN(c3ccc(OC)cc3)CC2)[nH]c1=O,i,i,i,i,i,25.9
O=C(NC1CCN(Cc2ccccc2)CC1)c1[nH]c(C(F)(F)F)nc1-c1ccccc1,i,i,i,i,i,i
CCOC(=O)C1CCCN(CCC(=O)Nc2cc(C)cc(C)c2)C1 (centres undefined),i,21.4,i,i,i,i
CCN1C(=C(C#N)C#N)C=Cc2cc(C)ccc21,i,i,i,i,i,i
COc1cc(C(=O)Nc2cccc(NC(=O)c3ccccc3)c2)cc(OC)c1OC,i,i,30,i,i,i
CN1CCN(c2nc3c(c(=O)[nH]c(=O)n3C)n2CCSc2nc3ccccc3s2)CC1,i,17.6,i,i,i,i
CCN(CC)CCOC(=O)c1ccc(NC(=O)CCCN2C(=O)/C(=C\c3cccs3)SC2=S)cc1,43,i,i,i,i,i
SMILES,M1 antag,M1 ag,CHRM5 antagonist,M5 ag,M1 PAM,M5 PAM
COc1ccc(C(=O)c2[nH]c(N)c(C(=O)NCCc3c[nH]c4ccccc34)c2-c2ccc(Cl)c(F)c2)cc1,nt,nt,i,i,nt,i
CCN1CCN(C(=O)CCCn2c(C)c3cnn(-c4ccccc4)c(=O)c3c2C)CC1,i,i,i,i,25,i
O=c1c2ccccc2sn1-c1ccccc1,i,i,i,i,i,i
CC(C)=CCOc1ccc2c(C)c(CCC(=O)N3C[C@H]4C[C@@H](C3)c3cccc(=O)n3C4)c(=O)oc2c1C,i,i,i,i,i,i
CCOC(=O)CCCCCC(=O)Nc1ccc2c(c1)C(=O)N([C@H](C)CO)C[C@H](C)[C@@H](CN(C)C(=O)Nc1ccccc1)OCCCC[C@@H](C)O2,i,i,i,i,i,i
CC1=C(C(=O)N(C)C)CC(CC(=O)NCCc2ccccn2)C(=O)N1CCCN1CCCC1=O (centres undefined),i,i,i,i,i,i
